Tests used:
[1] = test system: PANC-1; test: Cytotoxicity against human PANC-1 cells assessed as inhibition of cell viability incubated for 72 hrs by MTS assay; assay type: functional, cell-based; conditions: PANC-1, 72 h
Summary of the method: (§1)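 Cells seeded at 0.5 to 100 × 10^3 per well the day before treatment, then exposed for 72 h to 9 serial concentrations (3.16-fold dilutions, top 198 μM), in duplicate. MTS added for a final 4 h at 37 °C and absorbance read. IC50 is the concentration giving 50% loss of viability. MI% is the maximum inhibition over the tested range.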

[2] = test system: PANC-1; test: Cytotoxicity against human PANC-1 cells assessed as maximum inhibition of cell viability upto 198 uM incubated for 72 hrs by MTS assay relative to control; assay type: functional; conditions: up to 198 µM
Summary of the method: (§2)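 Cells seeded at 0.5 to 100 × 10^3 per well the day before drug addition, then exposed to compound for 72 h. MTS added afterwards, with a further 4 h at 37 °C, and absorbance read. Tested in duplicate at 9 serial 3.16-fold dilutions, top concentration 198 μM. MI% is the maximum inhibition of viability across the tested range.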

[3] = test system: MIA PaCa-2; test: Cytotoxicity against human MIA PaCa-2 cells assessed as inhibition of cell viability incubated for 72 hrs by MTS assay; assay type: functional, cell-based; conditions: MIA PaCa-2, 72 h; summary of the method: as §1
[4] = test system: MIA PaCa-2; test: Cytotoxicity against human MIA PaCa-2 cells assessed as maximum inhibition of cell viability upto 198 uM incubated for 72 hrs by MTS assay relative to control; assay type: functional; conditions: up to 198 µM; summary of the method: as §2
[5] = test system: BXPC-3; test: Cytotoxicity against human BXPC-3 cells assessed as inhibition of cell viability incubated for 72 hrs by MTS assay; assay type: functional, cell-based; conditions: BXPC-3, 72 h; summary of the method: as §1
[6] = test system: BXPC-3; test: Cytotoxicity against human BXPC-3 cells assessed as maximum inhibition of cell viability upto 198 uM incubated for 72 hrs by MTS assay relative to control; assay type: functional; conditions: up to 198 µM; summary of the method: as §2
[7] = test system: RT112/84; test: Cytotoxicity against human RT112/84 cells assessed as inhibition of cell viability incubated for 72 hrs by MTS assay; assay type: functional, cell-based; conditions: RT112/84, 72 h; summary of the method: as §1
[8] = test system: RT112/84; test: Cytotoxicity against human RT112/84 cells assessed as maximum inhibition of cell viability upto 198 uM incubated for 72 hrs by MTS assay relative to control; assay type: functional; conditions: up to 198 µM; summary of the method: as §2
[9] = Cytotoxicity against human T24/83 cells assessed as inhibition of cell viability incubated for 72 hrs by MTS assay; assay type: functional, cell-based; conditions: T24/83, 72 h; summary of the method: as §1
[10] = Cytotoxicity against human T24/83 cells assessed as maximum inhibition of cell viability upto 198 uM incubated for 72 hrs by MTS assay relative to control; assay type: functional; conditions: up to 198 µM; summary of the method: as §2
[11] = test system: 5637; test: Cytotoxicity against human 5637 cells assessed as inhibition of cell viability incubated for 72 hrs by MTS assay; assay type: functional, cell-based; conditions: Homo sapiens, 5637, 72 h; summary of the method: as §1
[12] = test system: 5637; test: Cytotoxicity against human 5637 cells assessed as maximum inhibition of cell viability upto 198 uM incubated for 72 hrs by MTS assay relative to control; assay type: functional; conditions: up to 198 µM; summary of the method: as §2
[13] = test system: PC-3; test: Cytotoxicity against human PC-3 cells assessed as inhibition of cell viability incubated for 72 hrs by MTS assay; assay type: functional, cell-based; conditions: PC-3, 72 h; summary of the method: as §1
[14] = test system: PC-3; test: Cytotoxicity against human PC-3 cells assessed as maximum inhibition of cell viability upto 198 uM incubated for 72 hrs by MTS assay relative to control; assay type: functional; conditions: up to 198 µM; summary of the method: as §2
[15] = test system: HT-29; test: Cytotoxicity against human HT-29 cells assessed as inhibition of cell viability incubated for 72 hrs by MTS assay; assay type: functional, cell-based; conditions: HT-29, 72 h; summary of the method: as §1
[16] = test system: HT-29; test: Cytotoxicity against human HT-29 cells assessed as maximum inhibition of cell viability upto 198 uM incubated for 72 hrs by MTS assay relative to control; assay type: functional; conditions: up to 198 µM; summary of the method: as §2
[17] = test system: COLO 205; test: Cytotoxicity against human COLO 205 cells assessed as inhibition of cell viability incubated for 72 hrs by MTS assay; assay type: functional, cell-based; conditions: COLO 205, 72 h; summary of the method: as §1
[18] = test system: COLO 205; test: Cytotoxicity against human COLO 205 cells assessed as maximum inhibition of cell viability upto 198 uM incubated for 72 hrs by MTS assay relative to control; assay type: functional; conditions: up to 198 µM; summary of the method: as §2
[19] = test system: MDA-MB-231; test: Cytotoxicity against human MDA-MB-231 cells assessed as maximum inhibition of cell viability upto 198 uM incubated for 72 hrs by MTS assay relative to control; assay type: functional; conditions: up to 198 µM; summary of the method: as §2
[20] = test system: MCF7; test: Cytotoxicity against human MCF7 cells assessed as maximum inhibition of cell viability upto 198 uM incubated for 72 hrs by MTS assay relative to control; assay type: functional; conditions: up to 198 µM; summary of the method: as §2
[21] = test system: A2780; test: Cytotoxicity against human A2780 cells assessed as inhibition of cell viability incubated for 72 hrs by MTS assay; assay type: functional, cell-based; conditions: A2780, 72 h; summary of the method: as §1
[22] = test system: A2780; test: Cytotoxicity against human A2780 cells assessed as maximum inhibition of cell viability upto 198 uM incubated for 72 hrs by MTS assay relative to control; assay type: functional; conditions: up to 198 µM; summary of the method: as §2
[23] = test system: OVCAR-3; test: Cytotoxicity against human OVCAR-3 cells assessed as inhibition of cell viability incubated for 72 hrs by MTS assay; assay type: functional, cell-based; conditions: OVCAR-3, 72 h; summary of the method: as §1
[24] = test system: OVCAR-3; test: Cytotoxicity against human OVCAR-3 cells assessed as maximum inhibition of cell viability upto 198 uM incubated for 72 hrs by MTS assay relative to control; assay type: functional; conditions: up to 198 µM; summary of the method: as §2
[25] = test system: SK-MES-1; test: Cytotoxicity against human SK-MES-1 cells assessed as inhibition of cell viability incubated for 72 hrs by MTS assay; assay type: functional, cell-based; conditions: SK-MES-1, 72 h; summary of the method: as §1
[26] = test system: SK-MES-1; test: Cytotoxicity against human SK-MES-1 cells assessed as maximum inhibition of cell viability upto 198 uM incubated for 72 hrs by MTS assay relative to control; assay type: functional; conditions: up to 198 µM; summary of the method: as §2
[27] = test system: NCI-H1975; test: Cytotoxicity against human NCI-H1975 cells assessed as maximum inhibition of cell viability upto 198 uM incubated for 72 hrs by MTS assay relative to control; assay type: functional; conditions: up to 198 µM; summary of the method: as §2
[28] = test system: A498; test: Cytotoxicity against human A498 cells assessed as inhibition of cell viability incubated for 72 hrs by MTS assay; assay type: functional, cell-based; conditions: A498, 72 h; summary of the method: as §1
[29] = test system: A498; test: Cytotoxicity against human A498 cells assessed as maximum inhibition of cell viability upto 198 uM incubated for 72 hrs by MTS assay relative to control; assay type: functional; conditions: up to 198 µM; summary of the method: as §2
[30] = Cytotoxicity against human ACHN-luc2 cells assessed as inhibition of cell viability incubated for 72 hrs by MTS assay; assay type: functional, cell-based; conditions: ACHN-luc2, 72 h; summary of the method: as §1
[31] = Cytotoxicity against human ACHN-luc2 cells assessed as maximum inhibition of cell viability upto 198 uM incubated for 72 hrs by MTS assay relative to control; assay type: functional; conditions: up to 198 µM; summary of the method: as §2
[32] = test system: CAKI-2; test: Cytotoxicity against human CAKI-2 cells assessed as inhibition of cell viability incubated for 72 hrs by MTS assay; assay type: functional, cell-based; conditions: CAKI-2, 72 h; summary of the method: as §1
[33] = test system: CAKI-2; test: Cytotoxicity against human CAKI-2 cells assessed as maximum inhibition of cell viability upto 198 uM incubated for 72 hrs by MTS assay relative to control; assay type: functional; conditions: up to 198 µM; summary of the method: as §2
[34] = test system: HepG2; test: Cytotoxicity against human HepG2 cells assessed as inhibition of cell viability incubated for 72 hrs by MTS assay; assay type: functional, cell-based; conditions: HepG2, 72 h; summary of the method: as §1
[35] = test system: HepG2; test: Cytotoxicity against human HepG2 cells assessed as maximum inhibition of cell viability upto 198 uM incubated for 72 hrs by MTS assay relative to control; assay type: functional; conditions: up to 198 µM; summary of the method: as §2
[36] = test system: RL; test: Cytotoxicity against human RL cells assessed as inhibition of cell viability incubated for 72 hrs by MTS assay; assay type: functional, cell-based; summary of the method: as §1
[37] = test system: RL; test: Cytotoxicity against human RL cells assessed as maximum inhibition of cell viability upto 198 uM incubated for 72 hrs by MTS assay relative to control; assay type: functional; conditions: up to 198 µM; summary of the method: as §2
[38] = test system: RPMI-8226; test: Cytotoxicity against human RPMI-8226 cells assessed as inhibition of cell viability incubated for 72 hrs by MTS assay; assay type: functional, cell-based; conditions: RPMI-8226, 72 h; summary of the method: as §1
[39] = test system: RPMI-8226; test: Cytotoxicity against human RPMI-8226 cells assessed as maximum inhibition of cell viability upto 198 uM incubated for 72 hrs by MTS assay relative to control; assay type: functional; conditions: up to 198 µM; summary of the method: as §2
[40] = test system: K562; test: Cytotoxicity against human K562 cells assessed as inhibition of cell viability incubated for 72 hrs by MTS assay; assay type: functional, cell-based; conditions: K562, 72 h; summary of the method: as §1
[41] = test system: K562; test: Cytotoxicity against human K562 cells assessed as maximum inhibition of cell viability upto 198 uM incubated for 72 hrs by MTS assay relative to control; assay type: functional; conditions: up to 198 µM; summary of the method: as §2
[42] = test system: KG-1; test: Cytotoxicity against human KG-1 cells assessed as inhibition of cell viability incubated for 72 hrs by MTS assay; assay type: functional, cell-based; conditions: KG-1, 72 h; summary of the method: as §1
[43] = test system: KG-1; test: Cytotoxicity against human KG-1 cells assessed as maximum inhibition of cell viability upto 198 uM incubated for 72 hrs by MTS assay relative to control; assay type: functional; conditions: up to 198 µM; summary of the method: as §2
[44] = test system: HL-60; test: Cytotoxicity against human HL-60 cells assessed as inhibition of cell viability incubated for 72 hrs by MTS assay; assay type: functional, cell-based; conditions: HL-60, 72 h; summary of the method: as §1
[45] = test system: HL-60; test: Cytotoxicity against human HL-60 cells assessed as maximum inhibition of cell viability upto 198 uM incubated for 72 hrs by MTS assay relative to control; assay type: functional; conditions: up to 198 µM; summary of the method: as §2
[46] = test system: MOLT-4; test: Cytotoxicity against human MOLT-4 cells assessed as inhibition of cell viability incubated for 72 hrs by MTS assay; assay type: functional, cell-based; conditions: MOLT-4, 72 h; summary of the method: as §1
[47] = test system: MOLT-4; test: Cytotoxicity against human MOLT-4 cells assessed as maximum inhibition of cell viability upto 198 uM incubated for 72 hrs by MTS assay relative to control; assay type: functional; conditions: up to 198 µM; summary of the method: as §2

CC(=O)O[C@H]1C(=O)[C@@]2(C)[C@H]([C@H](OC(=O)c3ccccc3)[C@]3(O)C[C@H](OC(=O)[C@H](O)[C@@H](NC(=O)c4ccccc4)c4ccccc4)C(C)=C1C3(C)C)[C@]1(OC(C)=O)CO[C@@H]1C[C@@H]2O [PACLITAXEL]
IC50 [1]: 3 nM | Imax [2]: 56% | IC50 [3]: 3 nM | Imax [4]: 83% | IC50 [5]: 5 nM | Imax [6]: 85% | IC50 [7]: 10 nM | Imax [8]: 77% | IC50 [9]: 4 nM | Imax [10]: 97% | IC50 [11]: 2 nM | Imax [12]: 95% | IC50 [13]: 10 nM | Imax [14]: 62% | IC50 [15]: 30 nM | Imax [16]: 79% | IC50 [17]: 10 nM | Imax [18]: 90% | Imax [19]: 70% | Imax [20]: 75% | IC50 [21]: 8 nM | Imax [22]: 72% | IC50 [23]: 4 nM | Imax [24]: 59% | IC50 [25]: 10 nM | Imax [26]: 77% | Imax [27]: 75% | IC50 [28]: 20 nM | Imax [29]: 74% | IC50 [30]: 20 nM | Imax [31]: 47% | IC50 [32]: 10 nM | Imax [33]: 78% | IC50 [34]: 60 nM | Imax [35]: 54% | IC50 [36]: 7 nM | Imax [37]: 63% | IC50 [38]: 2 nM | Imax [39]: 95% | IC50 [40]: 13 nM | Imax [41]: 87% | IC50 [42]: 68 nM | Imax [43]: 79% | IC50 [44]: 12 nM | Imax [45]: 97% | IC50 [46]: 4 nM | Imax [47]: 99%

From ChEMBL document CHEMBL5550111, “Design, synthesis and biological evaluation of aryloxy thiophosphoramidate triesters of anticancer nucleoside analogues” (Bioorg Med Chem, 2024)
